Results: article PMC8680456 (Advanced therapeutics, 2021)

How the values were obtained:
ABCA1 = ABCA1 and CD68 immunofluorescence in aortic roots; assay type: in vivo; settings: LDLR KO mice, eight weeks of twice weekly injections, versus PBS control, n≥6
Outline: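 LDLR KO male and female mice, obtained at 4 weeks, fed high-fat diet 14 weeks, then given tail-vein injections twice weekly for 8 weeks under isoflurane; PBS controls. Perfused with PBS and 2% paraformaldehyde; aortic roots sectioned. Blocked in TBST (0.1% Triton) with 10% horse serum 1 h RT; anti-CD68 (1:500) and anti-ABCA1 (1:1000) overnight 4 °C. Fluorescence pixel intensity quantified; two-factor ANOVA, Dunnett's vs PBS, n≥6.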

RIP3 = assay: Liver toxicity by RIP3 expression; settings: mouse, in vivo
[1] = system: cholesterol-laden macrophages; assay: PA colocalization with cholesterol; assay type: cell-based; settings: 32 μM LXR or PA epitope equivalents, 24 hours
[2] = Cleavage of niche-responsive LXR PAs; assay type: physicochemical; settings: 1 mM PA, 37 °C
Outline: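 Linker-bearing PAs at 1 mM in PBS. ROS-linked: 250 μM H2O2 + 50 μM CuSO4. NDEC-linked: 10 mM TCEP. SPDP-linked: 10 mM TCEP or 10 mM DTT. PBS-only controls. Incubated at 37 °C, 5% CO2; sampled at 24 h, 4 and 7 days; stored −20 °C. LC-MS: C18 UPLC column at 40 °C, electrospray 4.7 kV, capillary 350 °C, 150–2000 m/z, 120,000 resolution.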

In the case of O=C(O)Cc1cccc(OCCCN(Cc2cccc(C(F)(F)F)c2Cl)CC(c2ccccc2)c2ccccc2)c1 [LXR, GW3965], the “ABCA1 expression relative to number of CD68+ macrophages” value (ABCA1) is reported as “significant increase in ABCA1 expression”, the “liver toxicity by RIP3 expression” value (RIP3) is reported as “Liver toxicity was observed” and the “confocal microscopy observation of cholesterol-laden macrophages” value [1] is reported as “appeared to be undergoing cell death”.

With “C16-VVAAEE-PEG4-NDEC-K(LXR) [NDEC-LXR PA]” the “PA cleavage by day 4” value ([2]; 10 mM TCEP in PBS, day 4, LC-MS) was “complete cleavage”.

With “C16-VVAAEE-PEG4-K-PPPPP-K(Mtt) [ROS-LXR PA]” the “PA cleavage after 1 week” value ([2]; 250 μM H2O2 + 50 μM CuSO4 in PBS, 1 week, LC-MS) was “completely cleaved”.
